According to ChEMBL document CHEMBL4376835, “Discovery of Nonpungent Transient Receptor Potential Vanilloid 1 (TRPV1) Agonist as Strong Topical Analgesic” (J Med Chem, 2020):
Activity calls are given as the source filed them.

Key:
[1] = molecular target: Transient receptor potential cation channel subfamily M member 8 (Mus musculus) (UniProt Q8R4D5); assay: Agonist activity at mouse TRPM8 expressed in HEK293 cells assessed as increase in calcium influx at 1 uM incubated for 1 min by Fluo-4-AM dye based FLIPR assay; format: cell-based
Sequence of Transient receptor potential cation channel subfamily M member 8 (Mus musculus) (Q8R4D5 whole entry): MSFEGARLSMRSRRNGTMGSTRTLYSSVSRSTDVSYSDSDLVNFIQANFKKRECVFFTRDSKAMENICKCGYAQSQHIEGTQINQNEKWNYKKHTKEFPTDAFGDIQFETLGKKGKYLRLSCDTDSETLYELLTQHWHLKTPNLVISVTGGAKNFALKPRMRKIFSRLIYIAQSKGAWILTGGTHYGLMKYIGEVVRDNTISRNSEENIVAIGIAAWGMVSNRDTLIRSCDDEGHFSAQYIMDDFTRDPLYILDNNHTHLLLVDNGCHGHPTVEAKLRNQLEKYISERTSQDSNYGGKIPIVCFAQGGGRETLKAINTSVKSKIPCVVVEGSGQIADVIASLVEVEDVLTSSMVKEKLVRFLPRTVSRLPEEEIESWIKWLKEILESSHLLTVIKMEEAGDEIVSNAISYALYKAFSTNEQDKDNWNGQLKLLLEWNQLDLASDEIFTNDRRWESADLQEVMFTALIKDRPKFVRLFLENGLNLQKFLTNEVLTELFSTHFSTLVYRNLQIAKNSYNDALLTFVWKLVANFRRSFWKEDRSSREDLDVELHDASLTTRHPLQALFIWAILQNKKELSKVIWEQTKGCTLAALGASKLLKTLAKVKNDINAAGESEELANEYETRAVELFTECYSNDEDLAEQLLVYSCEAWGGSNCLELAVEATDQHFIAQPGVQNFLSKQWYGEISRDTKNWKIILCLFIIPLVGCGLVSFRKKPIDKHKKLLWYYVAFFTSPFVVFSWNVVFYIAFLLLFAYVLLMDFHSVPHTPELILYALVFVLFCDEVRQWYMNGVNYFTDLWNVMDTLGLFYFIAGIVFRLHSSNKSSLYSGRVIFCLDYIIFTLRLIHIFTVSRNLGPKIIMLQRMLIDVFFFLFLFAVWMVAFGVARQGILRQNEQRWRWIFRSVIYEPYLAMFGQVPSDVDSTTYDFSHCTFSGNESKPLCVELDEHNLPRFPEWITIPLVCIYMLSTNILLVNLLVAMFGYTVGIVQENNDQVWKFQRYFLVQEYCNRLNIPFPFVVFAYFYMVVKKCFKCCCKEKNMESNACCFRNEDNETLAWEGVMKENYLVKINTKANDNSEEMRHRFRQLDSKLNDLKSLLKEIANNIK

[2] = Toxicity in ip dosed ICR mouse administered as single dose; format: organism-based; details: in vivo
[3] = Drug uptake in porcine skin assessed as dermal accumulation applied topically as carbopol-gel with 1% formulation measured for 8 hrs by Franz diffusion cell based in vitro transdermal delivery test; format: ADME, tissue-based, Sus scrofa, Zone of skin; details: pig
[4] = Toxicity in ICR mouse assessed as ear edema administered topically and measured after 30 mins; details: in vivo, topical_or_ocular, 0.5 h
Method in brief: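 Ear swelling test: a solution of the agent was applied to mouse ears, and ear punch biopsies were collected 30 min later and weighed.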

[5] = Systemic drug absorption in porcine skin assessed as drug accumulation in acceptor Franz cell applied topically as carbopol-gel with 1% formulation measured for 8 hrs by Franz diffusion cell based in vitro transdermal delivery test; format: ADME, tissue-based, Sus scrofa, Zone of skin; details: pig
Mus musculus [6] = assay: Induction of hypothermia in ICR mouse assessed as decrease in body temperature at 3 mg/kg, ip measured after 30 mins; format: functional, organism-based
[7] = Toxicity in po dosed ICR mouse administered as single dose; format: organism-based; details: in vivo
[8] = Toxicity in ICR mouse assessed as skin irritation by measuring ear scratching administered topically and measured for 30 mins; details: in vivo, topical_or_ocular, 0.5 h
Method in brief: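 Ear scratching test: a solution of the agent was applied to mouse ears, and scratching movements were counted over the following 30 min.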

[9] = molecular target: Transient receptor potential cation channel subfamily A member 1 (Mus musculus) (UniProt Q8BLA8); assay: Agonist activity at mouse TRPA1 expressed in HEK293 cells assessed as increase in calcium influx at 1 uM incubated for 1 min by Fluo-4-AM dye based FLIPR assay; format: cell-based
Sequence of Transient receptor potential cation channel subfamily A member 1 (Mus musculus) (Q8BLA8 whole entry): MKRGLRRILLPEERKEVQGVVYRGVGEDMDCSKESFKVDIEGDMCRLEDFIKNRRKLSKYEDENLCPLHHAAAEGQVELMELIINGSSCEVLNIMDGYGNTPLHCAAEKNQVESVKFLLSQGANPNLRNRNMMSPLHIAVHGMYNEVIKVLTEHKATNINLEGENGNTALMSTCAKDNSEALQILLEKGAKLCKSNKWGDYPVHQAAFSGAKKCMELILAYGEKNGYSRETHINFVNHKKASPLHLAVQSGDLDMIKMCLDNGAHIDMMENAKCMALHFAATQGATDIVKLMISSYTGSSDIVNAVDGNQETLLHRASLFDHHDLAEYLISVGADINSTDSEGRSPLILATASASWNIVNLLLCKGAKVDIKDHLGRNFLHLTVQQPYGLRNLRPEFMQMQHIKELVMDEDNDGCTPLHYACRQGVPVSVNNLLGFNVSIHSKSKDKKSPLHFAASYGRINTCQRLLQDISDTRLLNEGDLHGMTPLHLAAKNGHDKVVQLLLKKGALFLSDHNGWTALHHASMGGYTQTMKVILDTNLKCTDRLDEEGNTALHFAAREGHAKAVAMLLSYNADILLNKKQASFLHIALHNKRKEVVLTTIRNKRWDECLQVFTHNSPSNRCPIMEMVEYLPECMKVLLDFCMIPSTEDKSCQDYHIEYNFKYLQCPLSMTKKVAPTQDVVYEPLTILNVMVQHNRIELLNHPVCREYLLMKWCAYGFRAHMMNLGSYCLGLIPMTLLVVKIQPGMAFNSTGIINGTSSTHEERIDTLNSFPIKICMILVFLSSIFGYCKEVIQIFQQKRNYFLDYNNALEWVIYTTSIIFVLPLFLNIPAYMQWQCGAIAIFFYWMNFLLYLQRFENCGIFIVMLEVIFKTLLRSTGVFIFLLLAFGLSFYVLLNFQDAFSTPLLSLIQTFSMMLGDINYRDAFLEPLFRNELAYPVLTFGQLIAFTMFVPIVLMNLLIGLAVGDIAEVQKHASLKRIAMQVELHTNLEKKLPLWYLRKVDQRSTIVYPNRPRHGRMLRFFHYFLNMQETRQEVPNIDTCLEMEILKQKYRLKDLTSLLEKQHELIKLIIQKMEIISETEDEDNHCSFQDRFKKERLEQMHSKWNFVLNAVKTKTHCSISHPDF
Method in brief: (§1)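 Intracellular calcium influx read by FLIPR in cells individually transfected with TRPV1, hTRPA1, mTRPA1, mTRPV3 or mTRPM8. Each transfected line was also challenged with its own reference TRP-family agonist as a responsiveness check.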

[10] = molecular target: Transient receptor potential cation channel subfamily A member 1 (Homo sapiens) (UniProt O75762); assay: Agonist activity at human TRPA1 expressed in HEK293 cells assessed as increase in calcium influx at 100 uM incubated for 1 min by Fluo-4-AM dye based FLIPR assay; format: cell-based; method in brief: as §1
Sequence of Transient receptor potential cation channel subfamily A member 1 (Homo sapiens) (O75762 whole entry): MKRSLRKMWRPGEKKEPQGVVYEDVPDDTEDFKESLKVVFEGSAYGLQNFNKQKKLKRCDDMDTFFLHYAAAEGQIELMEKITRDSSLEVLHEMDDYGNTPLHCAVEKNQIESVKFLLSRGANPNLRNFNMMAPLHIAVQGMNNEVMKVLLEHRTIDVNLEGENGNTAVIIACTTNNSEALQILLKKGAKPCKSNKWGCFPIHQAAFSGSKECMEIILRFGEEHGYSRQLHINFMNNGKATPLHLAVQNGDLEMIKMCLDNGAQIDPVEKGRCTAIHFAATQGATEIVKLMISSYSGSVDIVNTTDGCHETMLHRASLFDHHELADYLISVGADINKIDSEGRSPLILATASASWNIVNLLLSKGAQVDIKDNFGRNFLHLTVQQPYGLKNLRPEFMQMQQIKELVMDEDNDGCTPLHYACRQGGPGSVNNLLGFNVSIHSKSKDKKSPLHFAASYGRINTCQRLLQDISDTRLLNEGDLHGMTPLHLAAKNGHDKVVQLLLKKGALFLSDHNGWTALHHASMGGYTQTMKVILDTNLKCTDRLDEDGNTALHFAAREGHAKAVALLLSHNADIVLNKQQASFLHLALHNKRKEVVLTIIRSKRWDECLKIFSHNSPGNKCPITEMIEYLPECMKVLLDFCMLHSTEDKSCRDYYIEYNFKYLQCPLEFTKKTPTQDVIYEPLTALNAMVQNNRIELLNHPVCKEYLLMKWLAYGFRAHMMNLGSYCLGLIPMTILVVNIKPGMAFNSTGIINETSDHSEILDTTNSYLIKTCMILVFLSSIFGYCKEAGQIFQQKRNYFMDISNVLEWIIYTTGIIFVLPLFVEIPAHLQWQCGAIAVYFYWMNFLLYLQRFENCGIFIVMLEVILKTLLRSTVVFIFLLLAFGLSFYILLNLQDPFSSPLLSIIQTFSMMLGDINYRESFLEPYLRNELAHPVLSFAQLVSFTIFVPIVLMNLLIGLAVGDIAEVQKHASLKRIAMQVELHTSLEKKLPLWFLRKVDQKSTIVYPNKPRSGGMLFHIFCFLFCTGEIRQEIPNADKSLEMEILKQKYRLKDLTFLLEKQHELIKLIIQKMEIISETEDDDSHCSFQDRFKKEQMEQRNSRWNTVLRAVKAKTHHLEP

Rattus norvegicus = assay: Analgesic activity in ip dosed L5/L6 spinal nerve ligation-induced neuropathic pain Sprague-Dawley rat model assessed as increase in paw withdrawal threshold in response to von frey filament compound administered at day 14 after ligation and measured up to 1.5 hrs after drug dosing by up and down method; format: functional
Method in brief: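 Rat spinal nerve ligation model of neuropathic pain. Compound was given i.p. at 1, 2, 5 or 10 mg/kg; a gabapentin 65 mg/kg i.p. arm and a saline i.p. arm were run alongside. Von Frey withdrawal thresholds were taken pre-surgery and on days 1, 7 and 14, then at 0.5, 1 and 1.5 h post-dose. Mean±SEM, n=7-8.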

Mus musculus [11] = assay: Analgesic activity in ip dosed formalin-induced nociception ICR mouse model assessed as reduction in pain behaviour by measuring less licking of formalin injected hind paw pretreated with compound 30 mins prior to formalin induction by formalin test; format: functional
Method in brief: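 Mice were dosed i.p. with 0.1–10 mg/kg, with vehicle and gabapentin (50, 100 mg/kg i.p.) arms. 2% formalin was injected into the dorsal hindpaw, and paw-licking time was recorded for the first phase (5 min) and the second phase (20–30 min). ED50 was taken from the dose–response. Mean±SEM, n=8.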

[12] = molecular target: T1, Transient receptor potential cation channel subfamily V member 3 (Mus musculus) (UniProt Q8K424); assay: Agonist activity at mouse TRPV3 expressed in HEK293 cells assessed as increase in calcium influx at 10 uM incubated for 1 min by Fluo-4-AM dye based FLIPR assay; format: cell-based
T1 sequence (whole entry): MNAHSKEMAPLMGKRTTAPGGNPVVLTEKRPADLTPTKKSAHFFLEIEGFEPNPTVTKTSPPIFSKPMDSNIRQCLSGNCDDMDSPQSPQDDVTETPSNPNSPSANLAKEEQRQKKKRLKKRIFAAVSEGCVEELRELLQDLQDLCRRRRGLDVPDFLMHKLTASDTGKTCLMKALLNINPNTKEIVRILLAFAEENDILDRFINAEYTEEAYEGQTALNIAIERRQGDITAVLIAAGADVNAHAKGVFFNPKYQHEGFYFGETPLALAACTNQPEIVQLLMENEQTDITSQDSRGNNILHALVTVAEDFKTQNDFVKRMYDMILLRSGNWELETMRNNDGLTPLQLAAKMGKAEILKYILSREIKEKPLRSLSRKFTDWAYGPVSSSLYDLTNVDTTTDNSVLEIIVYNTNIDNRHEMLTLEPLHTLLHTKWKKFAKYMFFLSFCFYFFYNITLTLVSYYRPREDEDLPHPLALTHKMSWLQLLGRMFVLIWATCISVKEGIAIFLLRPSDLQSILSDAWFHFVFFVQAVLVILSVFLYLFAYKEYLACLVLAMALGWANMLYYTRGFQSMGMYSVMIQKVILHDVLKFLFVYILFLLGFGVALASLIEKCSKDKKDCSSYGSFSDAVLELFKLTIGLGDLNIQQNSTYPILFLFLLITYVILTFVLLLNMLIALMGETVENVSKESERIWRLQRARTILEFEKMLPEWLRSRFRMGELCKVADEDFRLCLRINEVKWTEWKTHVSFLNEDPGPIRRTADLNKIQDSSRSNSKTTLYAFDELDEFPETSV

CC1CCC(C(C)C)C(O)C1 (stereo not drawn)
Activity [1]: Active

COc1cc(CNC(=O)CCCC/C=C/C(C)C)ccc1O [CAPSAICIN]
LD50 [2]: 7.5 mg/kg | Drug uptake [3]: Active | Activity [4]: Toxic | Drug absorption [5]: Active | Activity (Mus musculus [6]): Active | LD50 [7]: 119 mg/kg | Activity [8]: Toxic

O=C/C=C/c1ccccc1
Activity [9]: Active | Activity [10]: Active

NCC1(CC(=O)O)CCCCC1 [GABAPENTIN]
ED50 (Rattus norvegicus): ≥ 30 mg/kg | ED50 (Mus musculus [11]): ≥ 40 mg/kg

CC12CCC(CC1=O)C2(C)C (stereo not drawn)
Activity [12]: Active
